Molecules are shown by their SMILES. ≈ marks a conversion by molar mass, not a printed value. Where “and” joins values, the source holds several entries; their conditions need not be identical. Identical values can stand only once.

Common to all, as to experiment: Antibacterial screening, broth dilution MIC
Holding throughout (type): cell-based

The test system of assay [1] is Klebsiella pneumoniae (DSM 11678, ATCC33495). Conditions: K. pneumoniae, MHB medium, 20 h at 37 °C, absorbance 600 nm, n=3‐13. The procedure, abridged:
(§1)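 Broth microdilution in MHB (21 g/L Müller Hinton, pH 7.4). Test compound serially diluted from 64 μg/ml, inoculum 2–8×10^5 CFU/ml, duplicate wells. Incubated 20 h at 37 °C, then absorbance read at 600 nm. MIC derived by curve fitting over three independent experiments. Positive controls: amikacin for P. aeruginosa, ciprofloxacin for the others.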

For assay [2], the system named is Enterococcus faecium (DSM 20477, ATCC 19434). Conditions: E. faecium, TSY medium, 20 h at 37 °C, absorbance 600 nm, n=3‐13. The procedure, abridged: (§2)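 Test compound serially diluted from 64 μg/ml, inoculum 2–8×10^5 CFU/ml, duplicate wells. Incubated 20 h at 37 °C, then absorbance read at 600 nm. MIC derived by curve fitting over three independent experiments. Positive controls: linezolid for S. aureus, ciprofloxacin for the others.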

In assay [3] the test system is Acinetobacter baumannii (DSM 30007, ATCC 19606). Particulars: A. baumannii, MHB medium, 20 h at 37 °C, absorbance 600 nm, n=3‐13. The procedure, abridged: as §1
The test system of assay [4] is Escherichia coli (DSM1116, ATCC 9637). Particulars: E. coli, TSY medium, 20 h at 37 °C, absorbance 600 nm, n=3‐13. An outline of the steps: as §2
Assay [5] has as its system Staphylococcus aureus MRSA (DSM 11822, ICB 25701). Conditions: for Mean MIC ± standard error: MRSA, TSY medium, 20 h at 37 °C, absorbance 600 nm, n=3‐13. An outline of the steps: as §2
Assay [6] relates to Pseudomonas aeruginosa PA7 (DSM 24068). Particulars: for Mean MIC ± standard error: P. aeruginosa PA7, MHB medium, 20 h at 37 °C, absorbance 600 nm, n=3‐13. An outline of the steps:
as §1

Turning to `CCn1[c](=[Au-2][Cl])n(CC)c2ccccc21` [2 b], the “Mean MIC ± standard error” value in assay [1] was 65.6 µM and 65.6 ± 32.1 µM; in assay [2], 1.2 ± 0.0 µM; in assay [3] it was 8.4 ± 2.4 µM; in assay [4], 39.3 ± 0.0 µM; in assay [5] it was 0.8 ± 0.4 µM; in assay [6], 118.0 ± 43.1 µM.

Turning to `CC(=O)NC[C@H]1CN(c2ccc(N3CCOCC3)c(F)c2)C(=O)O1` [linezolid, reference compound], the MIC in assay [5] (Staphylococcus aureus, DSM11822|MRSA, 20 h, read-out: Mean MIC ± standard error) was 2.8 ± 1 µM (≈ 0.945 µg/mL).

`NCC[C@H](O)C(=O)N[C@@H]1C[C@H](N)[C@@H](O[C@H]2O[C@H](CN)[C@@H](O)[C@H](O)[C@H]2O)[C@H](O)[C@H]1O[C@H]1O[C@H](CO)[C@@H](O)[C@H](N)[C@H]1O` [amikacin, reference compound]: the minimum inhibitory concentration (MIC) in assay [6] (Pseudomonas aeruginosa, DSM24068, 20 h, read-out: Mean MIC ± standard error) is 6.9 ± 7.3 µM (≈ 4.04 µg/mL).

Turning to `CCn1[c](=[Au-2]([Cl])([Cl])[Cl])n(CC)c2ccccc21` [2 c], the “Mean MIC ± standard error” value in assay [1] is 16.8 µM and 16.8 ± 0.0 µM; in assay [2] it was 4.2 ± 0.0 µM; in assay [3], 3.5 ± 1.2 µM; in assay [4] it was 39.1 ± 25.6 µM; in assay [5] it was 1.1 ± 0.0 µM; in assay [6], >30 µM.

`CC(=O)OC[C@H]1O[C@@H]([S-])[C@H](OC(C)=O)[C@@H](OC(C)=O)[C@@H]1OC(C)=O.CCP(CC)CC.[Au+]` [auranofin, reference compound]: the “Mean MIC ± standard error” value was >30 µM in assay [1]; 0.6 ± 0.2 µM in assay [2]; 7.8 ± 7.1 µM in assay [3]; >30 µM in assay [4]; <0.2 µM in assay [5]; >30 µM in assay [6].

The MIC is the lowest concentration that inhibits growth of the organism.

These data come from publication PMC9290826 (Chemmedchem, 2021).
